The source of these data is PubChem BioAssay AID588743 (Vanderbilt Specialized Chemistry Center, 2011).

The source made the active and inactive calls.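 How the source made its calls: active means a dose-dependent boost of the low-dose acetylcholine calcium response, with potency and top response fitted; inactive means the rest.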

Chain of Muscarinic acetylcholine receptor M4 (Homo sapiens) (P08173 whole entry, looked up): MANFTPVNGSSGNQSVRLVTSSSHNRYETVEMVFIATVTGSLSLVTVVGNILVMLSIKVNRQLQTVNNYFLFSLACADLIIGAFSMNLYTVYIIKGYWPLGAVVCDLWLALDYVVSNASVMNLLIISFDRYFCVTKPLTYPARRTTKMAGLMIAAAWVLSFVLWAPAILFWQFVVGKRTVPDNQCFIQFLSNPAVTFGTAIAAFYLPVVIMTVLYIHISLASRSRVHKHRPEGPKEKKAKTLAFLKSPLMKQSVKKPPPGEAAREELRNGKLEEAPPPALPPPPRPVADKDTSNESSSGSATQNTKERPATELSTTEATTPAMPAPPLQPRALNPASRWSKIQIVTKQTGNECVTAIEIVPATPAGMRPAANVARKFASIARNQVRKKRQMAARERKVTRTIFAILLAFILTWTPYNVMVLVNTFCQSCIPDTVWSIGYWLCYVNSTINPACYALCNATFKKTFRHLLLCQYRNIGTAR

One test addresses Muscarinic acetylcholine receptor M4 (Homo sapiens) (UniProt P08173). Kind of test: potentiation of ACh response at M4 – CHO hM4/Gqi5 cells, calcium mobilization, SAR follow-up (AID 588743). To be noted: PAM with EC20 ACh. The gist of the method: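 System: CHO cells with human M4 plus Gqi5. Also added: acetylcholine at EC20, then at EC80 86 s later. Timing: 144 s compound preincubation, 37 °C. Signal: calcium mobilization fluorescence, cells loaded with 2.3 µM Fluo-4 AM. Read-out basis: EC50 by four-parameter logistic fit, signal as percent ACh maximum.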
(In general: A change in cytosolic calcium serves as a functional read-out for many receptors and channels.)
Broadly, the EC50 is the midpoint of the concentration-response curve. As to `Cc1nc2sc(C(=O)NCc3ccccn3)c(N)c2c(C)c1Cl`, the EC50 is 293 nM.
On the same count and under the same terms, as for `Cc1cc(CNC(=O)c2sc3nc(C)c(Cl)c(C)c3c2N)ccn1`, the figure is 57 nM; as for `Cc1nc2sc(C(=O)NCc3ccccc3Cl)c(N)c2c(C)c1Cl`, 154 nM; as for `Cc1nc2sc(C(=O)NCCc3ccncc3)c(N)c2c(C)c1Cl`, 211 nM.
On to `COCCCNC(=O)c1sc2nc(C)c(Cl)c(C)c2c1N`, for which the EC50 is 425 nM.
As to `Cc1nc2sc(C(=O)NC3CCOCC3)c(N)c2c(C)c1Cl`, the EC50 is 220 nM.
The same measure, in the same setting: then `Cc1nc2sc(C(=O)NCc3ccccc3)c(N)c2c(C)c1Cl`, with 133 nM; and `Cc1nc2sc(C(=O)NCc3ccc4c(c3)OCO4)c(N)c2c(C)c1Cl`, with 170 nM.
For `Cc1nc2sc(C(=O)NC3CC3)c(N)c2c(C)c1Cl`, the EC50 is 20.8 nM.
In the case of `Cc1nc2sc(C(=O)NCc3ccncn3)c(N)c2c(C)c1Cl`, the EC50 is 173 nM.
Take `Cc1nc2sc(C(=O)NCc3ncccn3)c(N)c2c(C)c1Cl`: the EC50 was 1070 nM.
Still for that read-out and setting: then `Cc1nc2sc(C(=O)NC(C)c3cccnc3)c(N)c2c(C)c1Cl` (configuration not stated), with 601 nM; and `Cc1nc2sc(C(=O)NCc3ccncc3)c(N)c2c(C)c1Cl`, with 37.2 nM.
The same measure, in the same setting: as for `Cc1nc2sc(C(=O)NCc3cccc(F)c3F)c(N)c2c(C)c1Cl`, the figure is 120 nM; as for `Cc1nc2sc(C(=O)NCc3cnccn3)c(N)c2c(C)c1Cl`, 250 nM; as for `Cc1nc2sc(C(=O)NC(C)(C)C)c(N)c2c(C)c1Cl`, 372 nM.
For `Cc1nc2sc(C(=O)NCc3nccs3)c(N)c2c(C)c1Cl`, the EC50 is 174 nM.
Consider `Cc1nc2sc(C(=O)NCC3CCCCC3)c(N)c2c(C)c1Cl`, for which the EC50 was 1090 nM.
Turning to `Cc1nc2sc(C(=O)NC(C)c3ccccn3)c(N)c2c(C)c1Cl` (configuration not stated), the EC50 was 1410 nM.
The same measure, in the same setting: then `Cc1ccc(CNC(=O)c2sc3nc(C)c(Cl)c(C)c3c2N)cc1`, with 132 nM; and `Cc1nc2sc(C(=O)NCc3ccc(C(F)(F)F)cc3)c(N)c2c(C)c1Cl`, with 1140 nM.
Take `Cc1nc2sc(C(=O)NC(C)C)c(N)c2c(C)c1Cl`: the EC50 is 183 nM.
`Cc1nc2sc(C(=O)NCCC3CCCN3C)c(N)c2c(C)c1Cl` (configuration not stated): the EC50 was 596 nM.
Still for that read-out and setting: as for `Cc1nc2sc(C(=O)NC(C)c3ccncc3)c(N)c2c(C)c1Cl` (configuration not stated), the figure is 600 nM; as for `COc1ccc(CNC(=O)c2sc3nc(C)c(Cl)c(C)c3c2N)cc1`, 89.1 nM; as for `Cc1nc2sc(C(=O)NCc3cccnc3)c(N)c2c(C)c1Cl`, 328 nM.
With `Cc1nc2sc(C(=O)NCCc3ccccn3)c(N)c2c(C)c1Cl`, the EC50 was 686 nM.
`Cc1nc2sc(C(=O)NCc3ccnnc3)c(N)c2c(C)c1Cl`: the EC50 was 222 nM.
In the case of `Cc1nc2sc(C(=O)NC3COC3)c(N)c2c(C)c1Cl`, the EC50 is 906 nM.
The same measure, in the same setting: then `Cc1nc2sc(C(=O)NC3CCOC3)c(N)c2c(C)c1Cl` (configuration not stated), with 28.7 nM; and `Cc1nc2sc(C(=O)NC3CCCCC3)c(N)c2c(C)c1Cl`, with 188 nM.

The test is the same for the next values; noted with them: PAM with EC20 ACh, at 30 µM (top of the series).
`CCOc1ccc(NC(=O)c2sc3nc(C)c(Cl)c(C)c3c2N)cc1`: the “percent ACh max response” value is “inactive”.
Still for that read-out and setting: then `Cc1nc2sc(C(=O)Nc3ccccc3N(C)C)c(N)c2c(C)c1Cl`, with “inactive”; and `Cc1nc2sc(C(=O)NCCc3cccnc3)c(N)c2c(C)c1Cl`, with “inactive”.
On to `COc1ccc(NC(=O)c2sc3nc(C)c(Cl)c(C)c3c2N)cc1`, for which the percent ACh max response is 45.2.

The same test, now with this note: PAM with EC20 ACh, at 36.9 µM (top of the series).
With `Cc1nc2sc(C(=O)NCc3ccc(Cl)cc3)c(N)c2c(C)c1Cl`, the percent ACh max response was 32.3.
Consider `Cc1nc2sc(C(=O)NCc3ccc(F)c(F)c3)c(N)c2c(C)c1Cl`, for which the percent ACh max response was 31.6.
